Experimental data: ChEMBL document CHEMBL1135500, “Highly antibacterial active aminoacyl penicillin conjugates with acylated bis-catecholate siderophores based on secondary diamino acids and related compounds” (2002)
Converted amounts (≈) assume the structure as drawn.

Key:
Type in all cases: functional
Escherichia coli [1] = assay: Siderophore activity determined using growth promoting assay in ATCC 25922 strain of Escherichia coli under iron limited conditions
Summary of the method: (§1)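 Growth promotion under iron limitation. Overnight Nutrient Agar cultures suspended in medium VA to 1 McFarland, then 1.5 mL mixed into 99 mL Al2O3-treated Hall-Ratledge agar (pH 6.8) with trace elements and EDDHA. 5 µL of 2 mM compound applied on 6 mm paper disks. Growth zone around disks measured after 18-20 h at 37 °C.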

Pseudomonas aeruginosa [2] = assay: Siderophore activity determined using growth promoting assay in ATCC 27853 strain of Pseudomonas aeruginosa under iron limited conditions; summary of the method: as §1
Pseudomonas aeruginosa [3] = assay: Siderophore activity determined using growth promoting assay in ATCC 9027 strain of Pseudomonas aeruginosa under iron limited conditions; summary of the method: as §1
Pseudomonas aeruginosa [4] = assay: Siderophore activity determined using growth promoting assay in K799/WT strain of Pseudomonas aeruginosa under iron limited conditions; summary of the method: as §1
Pseudomonas aeruginosa [5] = assay: (§2) Siderophore activity determined using growth promoting assay in NCTC-10662 strain of Pseudomonas aeruginosa under iron limited conditions; parameters: unit not given beside the values; summary of the method: as §1
Pseudomonas aeruginosa [6] = assay: Siderophore activity determined using growth promoting assay in SG137 strain of Pseudomonas aeruginosa under iron limited conditions; summary of the method: as §1
Pseudomonas aeruginosa [7] = assay: as §2; summary of the method: as §1
Escherichia coli [8] = assay: Influence of siderophore receptor on antibacterial activity in Escherichia coli (1875) using agar diffusion assay
Summary of the method: (§3)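 Agar diffusion in Nutrient Agar with E. coli K-12 mutants altered in catecholate siderophore receptors Cir, Fiu and FepA. 50 µL of a 0.2 mM compound solution filled into 9 mm agar wells, with clavulanic acid 10 µg/mL added to block the penicillinase selection marker. Inhibition zone diameters (mm) read after overnight incubation at 37 °C.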

Escherichia coli [9] = assay: Influence of siderophore receptor on antibacterial activity in Escherichia coli (H873) using agar diffusion assay; summary of the method: as §3
Escherichia coli [10] = assay: Influence of siderophore receptor on antibacterial activity in Escherichia coli (H1443) using agar diffusion assay; summary of the method: as §3
Escherichia coli [11] = assay: Influence of siderophore receptor on antibacterial activity in Escherichia coli (H1876) using agar diffusion assay; summary of the method: as §3
Escherichia coli [12] = assay: Influence of siderophore receptor on antibacterial activity in Escherichia coli (H1877) using agar diffusion assay; summary of the method: as §3
Escherichia coli [13] = assay: In vitro antibacterial activity against ATCC 25922 strain of Escherichia coli
Summary of the method: (§4)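 MIC by microbroth dilution in Mueller-Hinton broth following NCCLS guidelines.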

Klebsiella pneumoniae = assay: In vitro antibacterial activity against ATCC 100331 strain of Klebsiella pneumoniae; summary of the method: as §4
Pseudomonas aeruginosa [14] = assay: In vitro antibacterial activity against SG 137 strain of Pseudomonas aeruginosa; summary of the method: as §4
Serratia marcescens = assay: In vitro antibacterial activity against SG 621 strain of Serratia marcescens; summary of the method: as §4
Staphylococcus aureus = assay: In vitro antibacterial activity against SG 511 strain of Staphylococcus aureus; summary of the method: as §4
[15] = tested on: Stenotrophomonas maltophilia; assay: In vitro antibacterial activity against GN 12873 strain of Stenotrophomonas maltophilia; summary of the method: as §4
Pseudomonas aeruginosa [16] = assay: In vitro antibacterial activity against ATCC 27853 strain of Pseudomonas aeruginosa; summary of the method: as §4

Row | SMILES | Activity (Escherichia coli [1]) | Activity (Pseudomonas aeruginosa [2]) | Activity (Pseudomonas aeruginosa [3]) | Activity (Pseudomonas aeruginosa [4]) | Activity (Pseudomonas aeruginosa [5]) | Activity (Pseudomonas aeruginosa [6]) | also measured
1 | CC(=O)Oc1cccc(C(=O)N(C)CCCN(CC(=O)O)C(=O)c2cccc(OC(C)=O)c2OC(C)=O)c1OC(C)=O | 20 | 19 | 18 | 22 | 23 | 15 | –
2 | CC(=O)Oc1cccc(C(=O)NCCCCN(CC(=O)O)C(=O)c2cccc(OC(C)=O)c2OC(C)=O)c1OC(C)=O | 28 | 20 | 20 | 25 | – | 26 | Activity (Pseudomonas aeruginosa [7]): 25
3 | COC(=O)Oc1cccc2c(=O)n(CC(=O)Nc3cc(NC(=O)Cn4c(=O)oc5c(OC(=O)OC)cccc5c4=O)cc(C(=O)O)c3)c(=O)oc12 | 15 | 15 | 20 | – | 20 | 20 | –
4 | COC(=O)Oc1cccc2c(=O)n(-c3cc(C(=O)O)cc(-n4c(=O)oc5c(OC(=O)OC)cccc5c4=O)c3)c(=O)oc12 | 20 | 15 | 20 | – | 18 | 25 | –
5 | COC(=O)Oc1cc(Cl)c(Cl)c(C(=O)N(C)CCCN(CC(=O)O)C(=O)c2c(Cl)c(Cl)cc(OC(=O)OC)c2OC(=O)OC)c1OC(=O)OC | 30 | 25 | 25 | 25 | 30 | 30 | –
6 | CC(=O)Oc1cccc(C(=O)NCCCCCN(CC(=O)O)C(=O)c2cccc(OC(C)=O)c2OC(C)=O)c1OC(C)=O | 27 | 30 | 20 | 25 | 30 | 28 | –
7 | CC(=O)Oc1cccc(C(=O)N(C)CCCN(Cc2ccccc2C(=O)O)C(=O)c2cccc(OC(C)=O)c2OC(C)=O)c1OC(C)=O | 21 | 20 | – | 17 | 18 | 19 | –
8 | COC(=O)Oc1cccc(C(=O)N(C)CCCN(CC(=O)O)C(=O)c2cccc(OC(=O)OC)c2OC(=O)OC)c1OC(=O)OC | 20 | 15 | 13 | 25 | 18 | 9 | –
9 | CC(=O)Oc1cccc(C(=O)NCCCCN(Cc2ccccc2C(=O)O)C(=O)c2cccc(OC(C)=O)c2OC(C)=O)c1OC(C)=O | 27 | 22 | – | 15 | 23 | 21 | –
10 | CC(=O)Oc1cccc(C(=O)NCCCCN(Cc2ccccc2OCC(=O)O)C(=O)c2cccc(OC(C)=O)c2OC(C)=O)c1OC(C)=O | 26 | 18 | 26 | 25 | 27 | – | –
11 | COC(=O)Oc1cccc(C(=O)N(CCCn2c(=O)oc3c(OC(=O)OC)cccc3c2=O)C(C)C(=O)NC(C(=O)NC2C(=O)N3C2SC(C)(C)C3C(=O)O)c2ccccc2)c1OC(=O)OC (configuration not stated) | – | – | – | – | – | – | Zone of inhibition (Escherichia coli [8]): 22 mm; Zone of inhibition (Escherichia coli [9]): 25 mm; Zone of inhibition (Escherichia coli [10]): 24.5 mm; Zone of inhibition (Escherichia coli [11]): 11.5 mm; Zone of inhibition (Escherichia coli [12]): 22.5 mm; MIC (Escherichia coli [13]): 0.4 mg/L (≈ 0.421 µM); MIC (Klebsiella pneumoniae): < 0.05 mg/L; MIC (Pseudomonas aeruginosa [14]): 0.1 mg/L (≈ 0.105 µM); MIC (Serratia marcescens): 0.2 mg/L (≈ 0.211 µM); MIC (Staphylococcus aureus): 1.56 mg/L (≈ 1.64 µM); MIC [15]: 0.4 mg/L (≈ 0.421 µM); MIC (Pseudomonas aeruginosa [16]): 3.12 mg/L (≈ 3.28 µM)
12 | COC(=O)Oc1cccc(C(=O)N(CCCn2c(=O)oc3c(OC(=O)OC)cccc3c2=O)C(C)CCC(=O)O)c1OC(=O)OC (configuration not stated) | 15 | 13 | – | 14 | 20 | 15 | –
13 | CC(=O)Oc1ccc(C(=O)NCCCCN(CC(=O)O)C(=O)c2ccc(OC(C)=O)c(OC(C)=O)c2)cc1OC(C)=O | 21 | 25 | 19 | 20 | 14 | 10 | –
14 | COC(=O)Oc1cc(Br)cc(C(=O)N(C)CCCN(CC(=O)O)C(=O)c2cc(Br)cc(OC(=O)OC)c2OC(=O)OC)c1OC(=O)OC | 32 | 22 | 20 | 27 | 27 | 25 | –
15 | CC(=O)Oc1cccc(C(=O)Nc2cc(NC(=O)c3cccc(OC(C)=O)c3OC(C)=O)cc(C(=O)O)c2)c1OC(C)=O | 27 | 0 | 10 | – | 17 | 20 | –
16 | COC(=O)Oc1cccc(C(=O)N(CCCCn2c(=O)oc3c(OC(=O)OC)cccc3c2=O)CC(=O)O)c1OC(=O)OC | 30 | 18 | – | 23 | 24 | 27 | –
17 | COC(=O)Oc1cccc(C(=O)N(CCCn2c(=O)oc3c(OC(=O)OC)cccc3c2=O)C(C)C(=O)O)c1OC(=O)OC (configuration not stated) | 22 | 15 | – | 22 | 25 | 19 | –
18 | COC(=O)Oc1cccc2c(=O)n(CCC(=O)Nc3cc(NC(=O)CCn4c(=O)oc5c(OC(=O)OC)cccc5c4=O)cc(C(=O)O)c3)c(=O)oc12 | 20 | 18 | 20 | – | 20 | 23 | –
19 | COC(=O)Oc1cc(Cl)cc(C(=O)N(C)CCCN(CC(=O)O)C(=O)c2cc(Cl)cc(OC(=O)OC)c2OC(=O)OC)c1OC(=O)OC | 30 | 25 | 24 | 25 | 25 | 26 | –
20 | CC(=O)Oc1cccc(C(=O)NCCCCN(Cc2ccc(OCC(=O)O)cc2)C(=O)c2cccc(OC(C)=O)c2OC(C)=O)c1OC(C)=O | 27 | 22 | 25 | 12 | 23 | 19 | –
21 | CC(=O)N(O)CCCCCNC(=O)CCC(=O)N(O)CCCCCNC(=O)CCC(=O)N(O)CCCCCN [DEFEROXAMINE] | 38 | 35 | 35 | 36 | 30 | 30 | –
